# The list is not random: actives were taken first. Their share in the collection is about 3%.
# TRPC4 block – inhibitors of mouse TRPC4 channel, primary screen, Fluo4 calcium, HEK293 TRPC4beta/mu-opioid cells | 300,000 compounds, 0.39% hits | DAMGO-evoked Fluo4 calcium flux; hits give low values | AID 2247, 2010 | B-score at 10 µM | Short transient receptor potential channel 4 (Mus musculus), Q9QUQ5;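 active means B-score over 3 SD under the library average, no early fluorescence shift, positive overall ratio signal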
#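 System: stable TRPC4beta/mu-opioid receptor HEK293 cells; Dosing: single-point compound dosing; Measured by: Fluo4 Ca2+ flux fluorescence; Read-out basis: per-well B score of integrated baseline-normalized Fluo4 ratio.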
# TRPC4 potent – positive allosteric modulators of TRPC4, primary screen, cell-based, mouse TRPC4beta, HEK293 mu-opioid, Fluo-4 calcium; Short transient receptor potential channel 4 (Mus musculus), Q9QUQ5; DAMGO EC20, Fluo-4 Ca2+ flux; hits give high values; B-score at 10 µM; 310,000 compounds, 0.42% hits;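 active means B-score of calcium response area above 5 SD of library B-scores, with initial fluorescence ratio within 5 SD of library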;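 further: B-score of integrated fluorescence ratio over time as area under calcium response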
# TRPC6 inh – mouse TRPC6 channel inhibitors, primary screen, cell-based, HEK293, membrane potential dye. 310,000 compounds, 1.1% hits. B-score at 10 µM. Short transient receptor potential channel 6 (Mus musculus), Q61143. ACh-evoked depolarization; hits give low values;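 active means B-score under library mean minus 3 SD, initial fluorescence not abnormally high, positive integrated signal ratio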;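 further: B-score derived from integrated fluorescence ratio over the kinetic read; more negative B-score means stronger inhibition of depolarization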
# Target sequence (Q61143 whole entry, looked up): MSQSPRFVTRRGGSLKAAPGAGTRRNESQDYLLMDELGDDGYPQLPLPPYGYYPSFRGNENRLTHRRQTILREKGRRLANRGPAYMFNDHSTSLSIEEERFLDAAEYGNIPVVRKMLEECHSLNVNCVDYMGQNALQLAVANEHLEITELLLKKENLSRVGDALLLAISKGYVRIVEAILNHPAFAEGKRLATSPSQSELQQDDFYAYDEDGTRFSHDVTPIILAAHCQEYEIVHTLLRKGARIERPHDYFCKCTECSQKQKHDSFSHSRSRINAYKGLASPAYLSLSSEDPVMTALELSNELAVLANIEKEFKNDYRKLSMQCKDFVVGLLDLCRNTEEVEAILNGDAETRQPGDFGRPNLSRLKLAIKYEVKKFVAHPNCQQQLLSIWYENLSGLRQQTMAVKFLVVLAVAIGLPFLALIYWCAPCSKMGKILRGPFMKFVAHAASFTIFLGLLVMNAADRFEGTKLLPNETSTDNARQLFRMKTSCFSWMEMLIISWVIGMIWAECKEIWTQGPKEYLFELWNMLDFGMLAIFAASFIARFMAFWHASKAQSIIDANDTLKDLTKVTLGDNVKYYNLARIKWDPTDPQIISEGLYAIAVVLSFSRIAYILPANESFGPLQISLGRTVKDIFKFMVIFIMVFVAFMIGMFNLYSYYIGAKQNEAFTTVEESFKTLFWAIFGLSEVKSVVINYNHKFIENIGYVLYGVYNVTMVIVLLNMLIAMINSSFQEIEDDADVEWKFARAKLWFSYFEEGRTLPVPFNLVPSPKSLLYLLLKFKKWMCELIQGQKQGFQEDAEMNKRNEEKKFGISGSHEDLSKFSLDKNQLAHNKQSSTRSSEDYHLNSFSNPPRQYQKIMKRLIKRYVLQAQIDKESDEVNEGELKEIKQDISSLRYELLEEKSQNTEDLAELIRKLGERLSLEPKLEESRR
# TRPC4 agonist – activators of mouse TRPC4 channel, primary screen, Fluo4 calcium, HEK293 TRPC4beta/mu-opioid cells; Fluo4 calcium fluorescence; hits give high values; 310,000 compounds, 0.49% hits; B-score at 10 µM;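 active means B-score above 5 SD of library B-scores, and initial fluorescence ratio not above library mean plus 5 SD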;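 further: positive B-score marks a calcium rise read as TRPC4 activation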
#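 System: HEK293 cells stably co-expressing mouse TRPC4beta and mu-opioid receptor; Schedule: Fluo4 dye loading 45 min at room temperature, 110 s recording; Detection: Fluo4 fluorescence, kinetic; Evaluation: B-scored integrated calcium fluorescence ratio; Controls: buffer (low) and maximal DAMGO (high).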
# TRPC6 act – mouse TRPC6 channel activators, primary screen, cell-based, HEK293, membrane potential dye; 310,000 compounds, 0.13% hits; B-score at 10 µM; HEK293-TRPC6 membrane potential dye fluorescence; hits give high values; Short transient receptor potential channel 6 (Mus musculus), Q61143;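 active means B-score of the integrated fluorescence ratio above library mean plus 3 SD, and starting fluorescence ratio within library mean plus 5 SD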;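 further: higher score means more depolarization so channel activation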
# Kir21 block – inhibitors of mouse Kir2.1 inward-rectifier potassium channel; 310,000 compounds, 0.85% hits; B-score at 10 µM; Inward rectifier potassium channel 2 (Mus musculus), P35561; HEK293-Kir2.1, FluxOR thallium flux fluorescence; hits give low values;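 active means fluorescence ratio B-score at or below minus 3 SD of library scores, with starting-brightness B-score within 2 SD, cut at about -4.2 in these data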;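 further: channel flux triggered by added potassium and thallium sulfate stimulus; B-score of peak minus minimum fluorescence over baseline after thallium stimulus; more negative B-score means stronger Kir2.1 block with less thallium influx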
# TRPC4 sel inh 2 – mouse TRPC4 off-target activity of TRPC6 inhibitors, second screen; HEK293 TRPC4/MOR, membrane potential dye fluorescence; channel activated by saturating DAMGO dose; inhibition, % at 10 µM; 920 compounds, 42% hits; shares compounds with TRPC6 inh;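 active means compounds whose fluorescence signal differed from control wells by over 3 SD, either direction, in both duplicate plates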
# TRPC4 spec – mouse TRPC4 modulation by TRPC6 hits, confirmation, selectivity assay for TRPC6 inhibitor project, cell-based, HEK293 TRPC4/mu-opioid, membrane potential dye; shares compounds with TRPC6 inh; 920 compounds, 61% hits; AID 2777, 2010; activity change, negative = inhibition, % at 10 µM; membrane potential fluorescence;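 active means rise or fall in signal beyond 3 SD of buffer-only wells in both replicate plates, either sign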;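 further: integrated kinetic ratio of fluorescence range over baseline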
# HEK293 MPD ctr 2-1 – nonspecific membrane potential effects, parental HEK293, confirmation, counter-screen for TRPC6 inhibitor project, cell-based, second counter screen. signal change vs control, % at 10 µM. parental HEK293 membrane potential dye fluorescence; maximal acetylcholine challenge after compound addition. 920 compounds, 31% hits. AID 2779, 2010. shares compounds with TRPC6 inh;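 active means membrane potential signal moving either way by over 3 SD of the maximum-effect control, in both duplicate plates, meaning non-specific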
# HEK293 MPD ctr-1 – membrane potential modulation in parental HEK293, confirmation, counter-screen for TRPC6 inhibitor project, cell-based; 920 compounds, 60% hits; parental HEK293 membrane potential dye fluorescence; shares compounds with TRPC6 inh; membrane potential signal change, % at 10 µM;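 active means membrane potential signal shifting up or down by more than 3 SD of buffer-only wells, on both duplicate plates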
# HEK293 MPD ctr-2 – parental HEK293 membrane potential modulation, confirmation, counter-screen for TRPC6 modulator project, cell-based; membrane potential dye fluorescence; membrane potential signal change, % at 10 µM; AID 488924, 2010; 2,400 compounds, 51% hits; shares compounds with TRPC6 inh;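 active means membrane potential signal moves up or down beyond 5 SD from buffer-only wells, on both duplicate plates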
# HEK293 MPD ctr 2-2 – parental HEK293 nonspecific activity of TRPC6 modulators, second screen; shares compounds with TRPC6 inh; membrane potential dye fluorescence; after compound, maximal acetylcholine stimulation; inhibition, % at 10 µM; 2,400 compounds, 14% hits; AID 488926;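 active means membrane potential signal drops by more than 5 SD from the mean control signal, in both duplicate plates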;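 further: plate controls were acetylcholine ECmax control wells for no effect and buffer only wells for full effect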
# TRPC4 ctr mod – TRPC4 modulation by TRPC6 hit compounds, confirmation, selectivity assay for TRPC6 modulator project, cell-based, HEK293 TRPC4/mu-opioid, membrane potential dye, mouse | shares compounds with TRPC6 inh | membrane potential fluorescence | percent change from control (negative = decrease, positive = increase), % at 10 µM | 2,400 compounds, 69% hits;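 active means membrane potential signal moved up or down beyond 5 SD of buffer control wells, in both duplicate plates, actives on both sides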;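 further: plate controls were assay buffer wells for no effect and DAMGO maximal-effect wells for full effect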
# TRPC4 ctr inh 2 – second check of whether TRPC6 modulators also affect mouse TRPC4; shares compounds with TRPC6 inh; HEK293 TRPC4/mu-opioid, membrane potential dye fluorescence; stimulated with maximal-effect DAMGO; inhibition, % at 10 µM; 2,400 compounds, 55% hits;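 active means drop in membrane potential signal beyond 5 SD of the control wells in both duplicate plates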;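 further: TRPC4 counter screen for TRPC6 hits run under conditions tuned for TRPC6 not TRPC4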
# TRPC6 block conf – mouse TRPC6 channel inhibitors, confirmation, HEK293 cells, membrane potential dye, duplicate | inhibition, % at 10 µM | 3,300 compounds, 43% hits | ACh-evoked depolarization | shares compounds with TRPC6 inh;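 active means fluorescence ratio falls more than 5 SD below the full-stimulation control mean, in both duplicate runs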;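 further: integrated fluorescence ratio of peak minus minimum over baseline after agonist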
# TRPC6 act conf – mouse TRPC6 channel activators, confirmation, HEK293 cells, membrane potential dye, duplicate; shares compounds with TRPC6 inh; HEK293-TRPC6 membrane potential dye fluorescence, FDSS; activation, % at 10 µM; 2,800 compounds, 11% hits; AID 488961, 2010;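 active means ratio signal rise beyond 5 SD above unstimulated control wells' mean, seen in both duplicate runs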;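 further: plate controls were buffer EC0 wells for no effect and acetylcholine ECmax response for full effect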
# Active calls of the source: *; i = inactive; . = no result shown; + = active, no number.
SMILES,TRPC4 block,TRPC4 potent,TRPC6 inh,TRPC4 agonist,TRPC6 act,Kir21 block,HEK293 MPD ctr-2,HEK293 MPD ctr 2-2,TRPC4 ctr mod,TRPC4 ctr inh 2,TRPC6 block conf,TRPC6 act conf,others
O=[N+]([O-])c1ccc(-[n+]2c(-c3ccccc3)cc(-c3ccccc3)cc2-c2ccccc2)cc1,i,i,i,i,i,-2,.,.,.,.,.,.,
OC(Cn1c2ccccc2c2ccccc21)C[n+]1cccc2ccccc21 (stereo unspecified),i,i,-6.7*,i,i,-5.2*,.,.,.,.,59%*,i,TRPC4 sel inh 2=i;TRPC4 spec=-28%*;HEK293 MPD ctr 2-1=i;HEK293 MPD ctr-1=-334%*
CCCCCn1c(=O)c(C(=O)NC(C)c2ccccc2)c(O)c2ccccc21 (stereo unspecified),i,i,i,i,i,1.1,.,.,.,.,.,.,
c1ccc(CNc2c3c(nc4ccccc24)CCC3)cc1,i,i,-5.8*,i,i,-6.6*,i,i,i,52%*,i,i,
Fc1cccc(CN2CCN(c3ccc(Cl)cc3)CC2)c1,i,i,-7.1*,i,i,-0.68,.,.,.,.,i,i,TRPC4 sel inh 2=i;TRPC4 spec=i;HEK293 MPD ctr 2-1=i;HEK293 MPD ctr-1=i
CCC(C(=O)N1CCC2(CC1)OCCO2)n1c2ccccc2c2nc(=O)cc(C)n21 (stereo unspecified),i,i,i,i,i,0.44,.,.,.,.,.,.,
O=C(/C=C/c1c[nH]c2ccccc12)c1c(O)n(CCc2ccccc2)c(=O)[nH]c1=O,i,i,i,i,144*,-8.8,+,i,392%*,i,i,390%*,
Cc1ccccc1N1CCN(C2CCCN(C(=O)COc3ccccc3)C2)CC1 (stereo unspecified),i,i,i,i,i,0,.,.,.,.,.,.,
CCS(=O)(=O)NCc1nnc2n1-c1ccc(Br)cc1C(c1ccccc1Cl)=NC2,i,i,i,i,i,-0.92,.,.,.,.,.,.,
CC(C)c1ccc(-n2c(O)c(C=NC(CCS(C)=O)C(=O)O)c(=O)[nH]c2=S)cc1 (stereo unspecified),i,i,i,i,i,-0.63,.,.,.,.,.,.,
CC(=O)N1CC(=O)Nc2ccc(Br)cc2C1c1ccc(F)cc1 (stereo unspecified),i,i,i,i,i,0.59,.,.,.,.,.,.,
CCN(CC)c1ccc(C=C2C(=O)NC(=S)NC2=O)cc1,i,i,i,i,i,1.6,.,.,.,.,.,.,
C[C@]12CCC3=C4CCC(=O)C=C4CC[C@H]3C1CC[C@@H]2O (stereo partly specified),i,i,i,i,i,0.66,.,.,.,.,.,.,
CC(C)CCN1CCN(Cc2c(F)cccc2Cl)CC1CCO (stereo unspecified),i,i,i,i,i,-0.19,.,.,.,.,.,.,
CN1CCN(c2ccc([N+](=O)[O-])c(N/N=C3\CN4CCC3CC4)c2)CC1,i,i,-12*,i,i,1.8,-230%*,70%*,-48%*,82%*,76%*,i,
Cc1cccc(-c2nc3ccc(C(=O)N4CCC5(CC4)OCCO5)cc3nc2-c2cccc(C)c2)c1,i,i,-7.3*,i,13*,0.4,i,i,14%*,i,79%*,116%*,
CCCNC(=O)c1c(N)n(CC2CCCO2)c2nc3ccccc3nc12 (stereo unspecified),i,i,i,i,i,1.6,.,.,.,.,.,.,
C[N+]1(C)[C@@H]2CC[C@H]1CC(OC(=O)[C@@H](CO)c1ccccc1)C2 (stereo partly specified),i,i,-7.7*,i,i,0.97,.,.,.,.,96%*,i,TRPC4 sel inh 2=i;TRPC4 spec=i;HEK293 MPD ctr 2-1=-38%*;HEK293 MPD ctr-1=i
Cc1ccsc1C(=O)C1CCCN(Cc2ccc(-n3cccn3)cc2)C1 (stereo unspecified),i,i,i,i,i,-0.02,.,.,.,.,.,.,
COC(=O)C1=C(c2cccc(OC)c2OC)C[C@@H]2CC[C@H]1N2C(=O)N1CCOCC1,.,i,i,i,i,1.5,.,.,.,.,.,.,
CNCC(O)c1cccc(OC(=O)c2ccccc2C)c1 (stereo unspecified),i,i,i,i,i,-2.4,.,.,.,.,.,.,
CC[N+](C)(CC)CCCOC(=O)C(O)(c1ccccc1)C1CCCCC1 (stereo unspecified),i,i,-8.1*,i,i,0.71,.,.,.,.,i,i,TRPC4 sel inh 2=i;TRPC4 spec=i;HEK293 MPD ctr 2-1=i;HEK293 MPD ctr-1=i
COc1ccc(CCNCc2c(OC)ccc3ccccc23)cc1,i,i,-7*,i,i,-11*,.,.,.,.,65%*,.,TRPC4 sel inh 2=69%*;TRPC4 spec=47%*;HEK293 MPD ctr 2-1=i;HEK293 MPD ctr-1=24%*
CC[N+](CC)(CC)CCCOC(=O)C(O)(c1ccccc1)C1CCCCC1 (stereo unspecified),i,i,-12*,i,i,2.2,.,.,.,.,97%*,i,TRPC4 sel inh 2=i;TRPC4 spec=i;HEK293 MPD ctr 2-1=-40%*;HEK293 MPD ctr-1=i
CCCC/C(=N/O)c1c(C)[nH]c2ccccc12,i,i,-9.5*,i,i,0.72,.,.,.,.,i,i,TRPC4 sel inh 2=i;TRPC4 spec=-13%*;HEK293 MPD ctr 2-1=i;HEK293 MPD ctr-1=-142%*
